Columns and labels:
HeLa cells = assay: Resazurin cell viability assay, HeLa; assay type: cell-based, human
Procedure, shortened: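 HeLa cells are kept in DMEM with 5% FCS, penicillin/streptomycin, at 37 °C and 5% CO2. Cells are seeded in triplicate at 4 × 10^3 per well one day ahead, then exposed 48 h to increasing concentrations diluted in medium from 10 mg mL−1 DMSO stocks. Medium is then replaced with resazurin (0.2 mg mL−1 final) for 4 h at 37 °C, and resorufin fluorescence is read at ex 540/em 590 nm.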

B. subtilis 168 [1] = assay: BacLight membrane disruption assay; assay type: cell-based, Bacillus subtilis; conditions: 8 μg mL^–1 (2× MIC), nisin 0.75 μg mL^–1; 15 minutes
Procedure, shortened: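 B. subtilis 168 is grown in Belitzky minimal medium to early log phase and exposed for 15 min; untreated aliquot serves as control. Cells are stained 15 min with a 1:1 SYTO 9/propidium iodide mix (1 μL per mL cells), washed twice in 100 mM Tris/1 mM EDTA pH 7.5, then examined by fluorescence microscopy. Red or orange cells in the overlay indicate permeabilized membranes.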

[2] = test system: B. subtilis 1981 GFP-MinD; assay: GFP-MinD delocalization assay; assay type: cell-based, Bacillus subtilis; conditions: 8 μg mL^–1 (2× MIC), nisin 0.75 μg mL^–1; 15 minutes
B. subtilis 168 [3] = assay: Cell wall integrity assay; assay type: cell-based, Bacillus subtilis; conditions: 8 μg mL^–1 (2× MIC), nisin 0.75 μg mL^–1; 15 minutes

Compound | IC50 HeLa (HeLa cells; 48 h) [μg mL^–1] | IC50 (HeLa cells; read-out: IC50 HeLa, 48 h) [µM] | membrane permeabilization, BacLight staining (B. subtilis 168 [1]) | GFP-MinD localization (membrane depolarization) [2] | cell wall integrity after acetic acid/methanol fixation (B. subtilis 168 [3])
N.N.[Cl][Pt][Cl] [Cisplatin] | 3.5 ± 0.9 | 11.5 ± 2.9 |  |  | 
nisin (ITSISLCTPGCKTGALMGCNMKTATCHCSIHVSK; not fully specified; Lantibiotic nisin-A; UniProt P13068 24-57, looked up) |  |  | red fluorescencing cells | MinD delocalization | membrane extrusions

— PMC5433042 (Chemical Science, 2014)
